Source: the array DNA melting data of Ke et al. (doi:10.1101/2024.01.08.574731)

How the values were obtained:
[1] = folding enthalpy; higher = less favourable; fluorescence melt of hairpins on a sequencing array, two-state fit; conditions: sodium 0.088 M
Outline: (§1)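 Melting temperature and folding enthalpy were obtained by bootstrapped two-state fitting. Fits used Cy3 fluorescence of library hairpins with annealed Cy3 and quencher oligos on a sequenced MiSeq flow cell, imaged in 50 mM Na-HEPES pH 8.0, 25 mM NaCl in 2.5 °C steps up to 60 °C and normalised to pre-quench Cy3 and control constructs. Four replicates were combined by inverse-variance weighting, and fitted temperatures were raised by 9.35 °C to match UV melts.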

[2] = melting temperature; fluorescence melt of hairpins on a sequencing array, two-state fit, raised by 9.35 °C to match UV melts; conditions: sodium 0.088 M
Outline: as §1

Row | Sequence | folding enthalpy [1] | Tm [2]
1 | GGGTCAGGAAACTGGCTC (.(.(((....))).).) | -24.5 kcal/mol | 39.8 °C
2 | GGGTCCCGAAAGGGCCCC (((.(((....))).))) | -17.9 kcal/mol | 67.2 °C
3 | GGGTCCGAAAGGAGACCC ((((((....)))..))) | -22 kcal/mol | 53.1 °C
4 | GGGTCCGAAAGGATACCC ((((((....)))..))) | -20.1 kcal/mol | 50 °C
5 | GGGTCCGAAAGGATTCCC ((((((....)))..))) | -22.2 kcal/mol | 44.1 °C
6 | GGGTCCGGAAACGGACTC (.(((((....))))).) | -15.2 kcal/mol | 61.3 °C
7 | GGGTCCGGAAACGGATCC ((.((((....)))).)) | -38.1 kcal/mol | 59.1 °C
8 | GGGTCGCGAAAGCGCCCC (((.(((....))).))) | -18.6 kcal/mol | 66.8 °C
9 | GGGTCGGGAAACTGGCCC (((.(.(....).).))) | -35.8 kcal/mol | 50.6 °C
10 | GGGTCTCCGAAAGGACCC (((..(((....)))))) | -26.5 kcal/mol | 51.4 °C
11 | GGGTCTGGAAACAGACCC (((((((....))))))) | -36.1 kcal/mol | 68.8 °C
12 | GGGTCTGGAAACAGGCCC (((.(((....))).))) | -46.8 kcal/mol | 59.8 °C
13 | GGGTGACGAAAGTCCCC (((.(((....)))))) | -34.9 kcal/mol | 58.4 °C
14 | GGGTGAGGAAACTCACCC (((((((....))))))) | -33.8 kcal/mol | 68.6 °C
15 | GGGTGAGGAAACTCATCC ((.((((....)))).)) | -43.1 kcal/mol | 49.2 °C
16 | GGGTGAGGAAACTCGTCC ((..(((....)))..)) | -28.5 kcal/mol | 34.3 °C
17 | GGGTGATCGAAAGATCCC (((..(((....)))))) | -19 kcal/mol | 50.2 °C
18 | GGGTGCCCGAAAGGGCCC (((..(((....)))))) | -11.6 kcal/mol | 55.5 °C
19 | GGGTGCGAAAGCAATCCC ((((((....)))..))) | -21.8 kcal/mol | 50.6 °C
20 | GGGTGCGAAAGCATCCC ((((((....))).))) | -18.5 kcal/mol | 65.2 °C
21 | GGGTGCGAAAGCATTCCC ((((((....)))..))) | -17.4 kcal/mol | 46.9 °C
22 | GGGTGGCCGAAAGGCCCC (((..(((....)))))) | -11.8 kcal/mol | 54.2 °C
23 | GGGTGGCGAAAGCCCCC (((.(((....)))))) | -17.3 kcal/mol | 66.9 °C

Row | Sequence | folding enthalpy [1] | Tm [2]
24 | GGGTGGCGAAAGCCTCCC (((.(((....))).))) | -28 kcal/mol | 66.2 °C
25 | GGGTGGGAAACCACCC ((((((....)))))) | -29.6 kcal/mol | 68.2 °C
26 | GGGTGTACGAAAGTACCC (((..(((....)))))) | -23.1 kcal/mol | 53.3 °C
27 | GGGTGTGGAAACGCATCC ((.((.(....).)).)) | -26.3 kcal/mol | 41.3 °C
28 | GGGTGTGGAAACGTACCC ((((..(....)..)))) | -28.7 kcal/mol | 45.5 °C
29 | GGGTTACGAAAGTACCC (((.(((....)))))) | -31.5 kcal/mol | 54.3 °C
30 | GGGTTACGAAAGTATCCC (((.(((....))).))) | -43.4 kcal/mol | 51.4 °C
31 | GGGTTAGGAAACTGACCC ((((.((....)).)))) | -34.6 kcal/mol | 50 °C
32 | GGGTTCGAAAGAACTCCC ((((((....)))..))) | -13.5 kcal/mol | 46.5 °C
33 | GGGTTCGAAAGAAGCCCC ((((((....)))..))) | -20.9 kcal/mol | 55.3 °C
34 | GGGTTTACGAAAGTACCC (((..(((....)))))) | -24.2 kcal/mol | 41.2 °C
35 | GGGTTTCGAAAGAACCC (((.(((....)))))) | -38 kcal/mol | 51.2 °C
36 | GGGTTTGCGAAAGCACCC (((..(((....)))))) | -18.9 kcal/mol | 47.3 °C
37 | GGGTTTGGAAACAAACCC (((((((....))))))) | -39.6 kcal/mol | 66.8 °C
38 | GGGTTTGGAAACAAGTCC ((..(((....)))..)) | -22.3 kcal/mol | 30.4 °C
39 | GGGTTTGGAAACAGACCC ((((.((....)).)))) | -39.9 kcal/mol | 48.8 °C
40 | GGGTTTGGAAACAGATCC ((.(.((....)).).)) | -13 kcal/mol | 29.9 °C
41 | GGGTTTGGAAACGAACCC (((((.(....).))))) | -59.2 kcal/mol | 52.3 °C
42 | GGGTTTGGAAACGAACTC (.(((.(....).))).) | -24 kcal/mol | 32.4 °C
43 | GGTAAAACGAAAGTTACC (((..(((....)))))) | -19.1 kcal/mol | 37.3 °C
44 | GGTAAACGAAAGTTAACC (((.(((....))).))) | -30.5 kcal/mol | 43.2 °C
45 | GGTAAAGCGAAAGCTACC (((..(((....)))))) | -19 kcal/mol | 44.8 °C
46 | GGTAAAGGAAACCTTACC (((((.(....).))))) | -22 kcal/mol | 35.5 °C

Row | Sequence | folding enthalpy [1] | Tm [2]
47 | GGTAAAGGAAACTTTACC (((((((....))))))) | -47.8 kcal/mol | 52.1 °C
48 | GGTAACGAAAGTTCAACC ((((((....)))..))) | -11 kcal/mol | 27.7 °C
49 | GGTAACGAAAGTTGACC ((((((....))).))) | -20.6 kcal/mol | 39.2 °C
50 | GGTAACGAAAGTTGTACC ((((((....)))..))) | -17.5 kcal/mol | 34.8 °C
51 | GGTAACGCGAAAGCGACC (((..(((....)))))) | -14.1 kcal/mol | 40.9 °C
52 | GGTAACGGAAACATTACC (((((.(....).))))) | -21.2 kcal/mol | 31.5 °C
53 | GGTAACGGAAACGCTACC ((((.((....)).)))) | -29.7 kcal/mol | 43.7 °C
54 | GGTAAGAAATTACC (((((....))))) | -16 kcal/mol | 34.3 °C
55 | GGTAAGCGAAAGCTACC (((.(((....)))))) | -26.7 kcal/mol | 55 °C
56 | GGTAAGGGAAACCTCACC (((.(((....))).))) | -21.9 kcal/mol | 34.7 °C
57 | GGTAATCGAAAGATGACC (((.(((....))).))) | -33.9 kcal/mol | 47.5 °C
58 | GGTAATGGAAACACTACC ((((.((....)).)))) | -15.4 kcal/mol | 30.1 °C
59 | GGTACCGAAAGGTAAACC ((((((....)))..))) | -16.2 kcal/mol | 40.5 °C
60 | GGTACCGAAAGGTACACC ((((((....)))..))) | -9.32 kcal/mol | 51.7 °C
61 | GGTACCGAAAGGTTAACC ((((((....)))..))) | -17.3 kcal/mol | 38.6 °C
62 | GGTACCGAAAGGTTCACC ((((((....)))..))) | -13.6 kcal/mol | 34.4 °C
63 | GGTACCGGAAACGGCACC (((.(((....))).))) | -29.9 kcal/mol | 52.5 °C
64 | GGTACGGGAAACCATACC ((((.((....)).)))) | -28.2 kcal/mol | 36.7 °C
65 | GGTACGGGAAACCGCACC (((.(((....))).))) | -28.6 kcal/mol | 50.5 °C
66 | GGTAGACGAAAGTCAACC (((.(((....))).))) | -26.3 kcal/mol | 51.5 °C
67 | GGTAGACGAAAGTCACC (((.(((....)))))) | -23.6 kcal/mol | 50.8 °C
68 | GGTAGACGAAAGTCGACC (((.(((....))).))) | -39.1 kcal/mol | 58.1 °C
